Counter-ions that a name gives are not always drawn. Each block holds one molecule with its values, some of them ahead of it. Active and inactive are the calls of the source. No cut-off for these calls is given here.
Legend:
[1] = biological target: 5-hydroxytryptamine receptor 2B (Homo sapiens) (UniProt P41595); assay: Inhibition of 5-HT2B receptor (unknown origin) at 500 uM relative to control
Mus musculus [2] = assay: Increase in Nrf2 level in thymus of MOG35-55 induced experimental autoimmune encephalomyelitis C57BL/6 mouse model at 60 to 90 mg/kg, po measured for 8 hrs; type: functional, organism-based; settings: dose 60-90 mg/kg
How it was run: (§1)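 After the EAE study, mouse thymus was analysed for Nrf2 levels by Western blot, following BID dosing at 60 and 90 mg/kg, or at 75 mg/kg for the DMF control. Nrf2 increase was assessed over an 8 h period.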

THP-1 = assay: Inhibition of LPS-induced IL-23 production in IFN-gamma primed human THP-1 cells preincubated for 1 hr followed by LPS stimulation for 18 hrs by sandwich ELISA; type: functional, cell-based
Mus musculus [3] = assay: Antiinflammatory activity against MOG35-55 induced experimental autoimmune encephalomyelitis C57BL/6 mouse model assessed as reduction in clinical score at 30 mg/kg, po BID and measured for 28 days; type: functional
How it was run: (§2)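 EAE was induced in mice by immunization with myelin oligodendrocyte glycoprotein (MOG). Compounds were dosed twice daily (BID), with DMF dosed BID as control. Clinical scores were followed over the study and reported as mean with SEM. Efficacy is expressed as % reduction in clinical score.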

Mus musculus [4] = assay: Antiinflammatory activity against MOG35-55 induced experimental autoimmune encephalomyelitis C57BL/6 mouse model assessed as reduction in clinical score at 60 mg/kg, po BID and measured for 28 days; type: functional; settings: C57BL/6, 672 h, time 28 day; how it was run: as §2
[5] = biological target: T1, Adenosine receptor A3 (Homo sapiens) (UniProt P0DMS8); assay: Inhibition of adenosine A3 receptor (unknown origin) at 500 uM relative to control
T1 sequence (whole entry): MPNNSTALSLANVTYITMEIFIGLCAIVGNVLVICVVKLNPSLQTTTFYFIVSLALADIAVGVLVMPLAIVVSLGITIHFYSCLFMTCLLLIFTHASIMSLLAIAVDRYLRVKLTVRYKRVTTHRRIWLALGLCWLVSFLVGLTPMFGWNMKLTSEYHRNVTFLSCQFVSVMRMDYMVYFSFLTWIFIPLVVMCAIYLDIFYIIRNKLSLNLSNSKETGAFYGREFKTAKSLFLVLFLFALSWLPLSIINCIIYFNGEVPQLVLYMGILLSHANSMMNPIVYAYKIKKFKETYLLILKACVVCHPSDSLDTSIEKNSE

[6] = biological target: T2, Voltage-gated inwardly rectifying potassium channel KCNH2 (Homo sapiens, UniProt Q12809); assay: Inhibition of hERG assessed as inhibition of channel current at 180 uM by manual patch clamp analysis; type: toxicity
[7] = biological target: T3, Nuclear factor erythroid 2-related factor 2 (Homo sapiens, UniProt Q16236); assay: Activation of Nrf2 in human PathHunter U2OS Keap1-Nrf2 cells assessed as Nrf2 nuclear translocation by chemiluminescent assay; type: cell-based
T3 sequence (Q16236 whole entry): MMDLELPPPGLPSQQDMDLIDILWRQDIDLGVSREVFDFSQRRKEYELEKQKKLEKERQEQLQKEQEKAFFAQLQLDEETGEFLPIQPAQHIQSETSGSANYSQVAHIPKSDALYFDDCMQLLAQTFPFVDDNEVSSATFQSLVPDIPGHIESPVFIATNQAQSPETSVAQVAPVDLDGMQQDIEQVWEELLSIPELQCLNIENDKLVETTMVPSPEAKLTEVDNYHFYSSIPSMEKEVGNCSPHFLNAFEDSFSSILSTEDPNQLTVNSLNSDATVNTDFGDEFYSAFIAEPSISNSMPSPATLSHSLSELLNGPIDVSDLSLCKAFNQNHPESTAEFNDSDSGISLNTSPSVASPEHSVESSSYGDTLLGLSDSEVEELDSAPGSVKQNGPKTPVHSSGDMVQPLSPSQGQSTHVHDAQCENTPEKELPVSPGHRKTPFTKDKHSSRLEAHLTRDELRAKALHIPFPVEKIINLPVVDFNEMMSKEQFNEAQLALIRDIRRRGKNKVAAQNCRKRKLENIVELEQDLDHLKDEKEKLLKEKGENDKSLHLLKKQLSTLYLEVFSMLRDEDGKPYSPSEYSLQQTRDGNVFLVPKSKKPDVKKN

[8] = biological target: T4, Nuclear factor erythroid 2-related factor 2 (Homo sapiens) (UniProt Q16236); assay: Activation of Nrf2 in human THP-1 cells assessed as increase in HO-1 expression at 0.08 to 10 uM by western blot analysis; type: cell-based; settings: filed as activator, dose 0.08-10 µM
T4 sequence (whole entry): T3 sequence (Q16236 whole entry)
How it was run: (§3)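 THP-1 cells were exposed to a range of compound concentrations. Cellular Nrf2 and HO-1 expression were detected by Western blot.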

Mus musculus [9] = assay: Antiinflammatory activity against MOG35-55 induced experimental autoimmune encephalomyelitis C57BL/6 mouse model assessed as reduction in clinical score at 75 mg/kg, po BID and measured for 28 days; type: functional; settings: C57BL/6, 672 h, time 28 day; how it was run: as §2
[10] = biological target: T4, Nuclear factor erythroid 2-related factor 2 (Homo sapiens); assay: Activation of Nrf2 in human THP-1 cells assessed as increase in cellular Nrf2 level at 0.08 to 10 uM by western blot analysis; type: cell-based; settings: filed as activator, dose 0.08-10 µM; how it was run: as §3
Mus musculus [11] = assay: Increase in Nrf2 level in thymus of MOG35-55 induced experimental autoimmune encephalomyelitis C57BL/6 mouse model at 75 mg/kg, po measured for 8 hrs; type: functional, organism-based; how it was run: as §1
[12] = biological target: T2, Voltage-gated inwardly rectifying potassium channel KCNH2; assay: Inhibition of hERG assessed as inhibition of channel current at 60 uM by manual patch clamp analysis; type: toxicity
[13] = Mutagenicity in Salmonella typhimurium by Ames test; type: toxicity; settings: salmonella enterica subsp. enterica serovar typhimurium
[14] = Metabolic stability of the compound in mouse plasma; type: ADME, cell-free
[15] = biological target: T2, Voltage-gated inwardly rectifying potassium channel KCNH2; assay: Inhibition of hERG assessed as inhibition of channel current at 200 uM by manual patch clamp analysis; type: toxicity
Mus musculus [16] = assay: Antiinflammatory activity against MOG35-55 induced experimental autoimmune encephalomyelitis C57BL/6 mouse model assessed as reduction in clinical score at 10 mg/kg, po BID and measured for 28 days; type: functional; settings: C57BL/6, 672 h, time 28 day; how it was run: as §2
[17] = biological target: Kelch-like ECH-associated protein 1 (Homo sapiens) (UniProt Q14145); assay: Binding affinity to human Keap1 assessed as cysteine labeling at 30 uM incubated for 2 hrs by LC-MS/MS analysis
Sequence of Kelch-like ECH-associated protein 1 (Homo sapiens) (Q14145 whole entry): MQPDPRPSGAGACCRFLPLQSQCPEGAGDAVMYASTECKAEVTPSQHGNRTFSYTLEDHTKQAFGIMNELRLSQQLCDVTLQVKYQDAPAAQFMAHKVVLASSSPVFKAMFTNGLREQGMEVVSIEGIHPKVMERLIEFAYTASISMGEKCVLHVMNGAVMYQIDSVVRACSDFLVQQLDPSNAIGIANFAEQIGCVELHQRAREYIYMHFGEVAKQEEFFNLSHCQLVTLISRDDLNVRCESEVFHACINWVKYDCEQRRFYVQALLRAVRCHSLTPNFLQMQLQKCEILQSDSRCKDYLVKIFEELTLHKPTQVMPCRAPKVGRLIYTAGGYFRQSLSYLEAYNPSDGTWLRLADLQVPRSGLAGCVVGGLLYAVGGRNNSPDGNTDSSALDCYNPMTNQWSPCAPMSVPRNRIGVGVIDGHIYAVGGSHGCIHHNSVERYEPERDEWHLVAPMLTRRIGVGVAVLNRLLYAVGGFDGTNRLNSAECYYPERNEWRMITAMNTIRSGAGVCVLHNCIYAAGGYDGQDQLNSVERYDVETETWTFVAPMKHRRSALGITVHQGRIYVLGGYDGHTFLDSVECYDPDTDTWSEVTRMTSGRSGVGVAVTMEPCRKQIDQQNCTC

T2 sequence (Q12809 whole entry): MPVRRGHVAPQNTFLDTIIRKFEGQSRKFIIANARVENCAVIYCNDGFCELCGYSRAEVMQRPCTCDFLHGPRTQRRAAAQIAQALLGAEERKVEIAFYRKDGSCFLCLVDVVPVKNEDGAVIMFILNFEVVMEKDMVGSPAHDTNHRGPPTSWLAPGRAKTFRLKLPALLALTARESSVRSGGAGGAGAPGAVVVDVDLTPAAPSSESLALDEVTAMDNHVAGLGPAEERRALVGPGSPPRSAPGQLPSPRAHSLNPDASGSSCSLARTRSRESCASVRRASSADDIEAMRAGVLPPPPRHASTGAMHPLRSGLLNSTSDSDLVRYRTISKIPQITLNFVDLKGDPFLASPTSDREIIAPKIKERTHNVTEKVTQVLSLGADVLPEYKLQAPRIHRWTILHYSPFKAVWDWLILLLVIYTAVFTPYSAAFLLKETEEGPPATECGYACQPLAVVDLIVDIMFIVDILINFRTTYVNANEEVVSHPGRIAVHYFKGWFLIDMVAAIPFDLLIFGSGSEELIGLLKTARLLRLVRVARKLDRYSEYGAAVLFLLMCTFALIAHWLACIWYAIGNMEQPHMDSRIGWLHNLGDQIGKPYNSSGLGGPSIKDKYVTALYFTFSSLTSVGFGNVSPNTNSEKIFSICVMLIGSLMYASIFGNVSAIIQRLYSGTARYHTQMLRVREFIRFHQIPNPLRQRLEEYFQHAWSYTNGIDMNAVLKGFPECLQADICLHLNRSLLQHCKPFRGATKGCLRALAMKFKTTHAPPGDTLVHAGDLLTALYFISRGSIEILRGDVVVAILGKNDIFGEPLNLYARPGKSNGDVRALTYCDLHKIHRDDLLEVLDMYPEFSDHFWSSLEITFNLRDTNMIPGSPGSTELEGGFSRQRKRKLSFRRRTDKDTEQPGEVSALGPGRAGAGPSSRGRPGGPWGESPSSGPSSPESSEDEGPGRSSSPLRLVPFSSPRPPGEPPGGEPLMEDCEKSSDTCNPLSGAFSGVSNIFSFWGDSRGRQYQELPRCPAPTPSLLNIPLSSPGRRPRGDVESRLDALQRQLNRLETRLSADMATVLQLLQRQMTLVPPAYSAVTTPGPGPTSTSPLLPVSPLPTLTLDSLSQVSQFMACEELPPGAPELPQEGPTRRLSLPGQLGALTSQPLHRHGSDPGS
Sequence of 5-hydroxytryptamine receptor 2B (Homo sapiens) (P41595 whole entry): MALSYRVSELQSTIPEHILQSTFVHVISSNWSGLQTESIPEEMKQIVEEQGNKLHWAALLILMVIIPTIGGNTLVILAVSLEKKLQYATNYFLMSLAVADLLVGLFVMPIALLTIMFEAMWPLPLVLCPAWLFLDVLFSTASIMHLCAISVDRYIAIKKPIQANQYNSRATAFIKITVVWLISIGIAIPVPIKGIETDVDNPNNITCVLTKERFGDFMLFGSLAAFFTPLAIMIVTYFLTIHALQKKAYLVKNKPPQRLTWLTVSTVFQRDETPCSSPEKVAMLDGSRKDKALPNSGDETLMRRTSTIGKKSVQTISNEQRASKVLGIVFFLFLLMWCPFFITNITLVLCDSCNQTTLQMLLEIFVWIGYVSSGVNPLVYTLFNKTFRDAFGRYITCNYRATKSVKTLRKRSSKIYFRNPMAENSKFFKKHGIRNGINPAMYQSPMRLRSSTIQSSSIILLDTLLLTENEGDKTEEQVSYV

SMILES: Cn1cnn(/C=C/S(=O)(=O)c2ccccc2)c1=O
inhibition [1]: 74%
Activity (Mus musculus [2]): Active
IC50 (THP-1): 3.49 µM
inhibition in vivo at 30 mg/kg (Mus musculus [3]; C57BL/6, 672 h, time 28 day): 41%
inhibition in vivo at 60 mg/kg (Mus musculus [4]): 89%
inhibition [5]: 82%

SMILES: COC(=O)/C=C/n1nnn(C)c1=O
inhibition (INH) [6]: Active

SMILES: COC(=O)/C=C/n1cnn(C)c1=O
EC50 [7]: 95.2 µM
IC50 (THP-1): 29.5 µM

SMILES: COC(=O)/C=C/C(=O)OC [DIMETHYL FUMARATE]
EC50 [7]: 7.93 µM
Activity [8]: Active
inhibition in vivo at 75 mg/kg (Mus musculus [9]): 83%
IC50 (THP-1): 10.6 µM
Activity [10]: Dose-Dependent Effect
Activity (Mus musculus [11]): Active

SMILES: COC(=O)/C=C/n1nn[nH]c1=O
inhibition (INH) [12]: Active
EC50 [7]: 60.9 µM
IC50 (THP-1): 18 µM
Activity [13]: Toxic

SMILES: COC(=O)/C=C/C(=O)O [MONOMETHYL FUMARATE]
EC50 [7]: 127 µM
IC50 (THP-1): 18.9 µM

SMILES: COC(=O)/C=C/n1nnn(-c2cccnc2)c1=O
Stability [14]: Unstable
inhibition (INH) [15]: Active
Activity [13]: Non-Toxic

SMILES: Cc1ccc(S(=O)(=O)/C=C/n2ncn(C)c2=O)cc1
IC50 (THP-1): 6.92 µM

Second part, led by results:

IC50 (THP-1): 0.3 µM
SMILES: Cn1nnn(/C=C/S(=O)(=O)c2ccccc2)c1=O

IC50 (THP-1): 2.11 µM
SMILES: Cc1ccc(S(=O)(=O)/C=C/n2cnn(C)c2=O)cc1

IC50 (THP-1): 0.02 µM
SMILES: O=c1n(/C=C/S(=O)(=O)c2ccccc2)nnn1-c1cccnc1

IC50 (THP-1): 2.12 µM
SMILES: Cn1ncn(/C=C/S(=O)(=O)c2ccccc2)c1=O

inhibition [1]: 74%
Activity [17]: Active
IC50 (THP-1): 0.19 µM
inhibition [5]: 82%
SMILES: Cc1ccc(S(=O)(=O)/C=C/n2nnn(C)c2=O)cc1
inhibition in vivo at 10 mg/kg (Mus musculus [16]): 40%
Activity (Mus musculus [3]; time 28.0 day): inactive

From ChEMBL document CHEMBL5390300, “Tuning the Reactivity of Nuclear Factor Erythroid 2-Related Factor 2 (Nrf2) Activators for Optimal in Vivo Efficacy” (ACS Med Chem Lett, 2023)
